The record followed here is ChEMBL document CHEMBL1121810, “Antihypertensive activity of 6-arylpyrido[2,3-d]pyrimidin-7-amine derivatives” (1981).

Type in all cases: functional
Assay [1] concerns Rattus norvegicus. In words: Effect on heart rate of spontaneously hypertensive rats, 10 hr after peroral administration of 10 mg/kg of compound. Particulars: route oral. An outline of the steps: (§1)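 Heart rate was derived from the pulsatile arterial pressure signal in conscious catheterized male SHR (22-24 weeks, 250-350 g), with continuous monitoring sampled 3 min per 30 min. Drug was given by gavage as a 4% gum acacia suspension at 2 mL/kg, dose as free base, to groups of 3-4 rats with mean pressure >150 mmHg. Individual 30-min means were compared with pretreatment values.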

In assay [2] the test system is Rattus norvegicus. Nature of the assay: Effect on heart rate of spontaneously hypertensive rats, 10 hr after peroral administration at 50 mg/kg. Particulars: route oral. An outline of the steps: as §1
Assay [3] has as its system Rattus norvegicus. In words: Effect on heart rate of spontaneously hypertensive rats, 2 hr after peroral administration of 10 mg/kg of compound. Particulars: route oral. The gist of the method: as §1
In assay [4] the test system is Rattus norvegicus. Nature of the assay: Effect on heart rate of spontaneously hypertensive rats, 2 hr after peroral administration at 50 mg/kg. Particulars: route oral. The gist of the method: as §1
Assay [5] has as its system Rattus norvegicus. In words: Effect on heart rate of spontaneously hypertensive rats,18hours after peroral administration of 50 mg/kg of compound. Particulars: route oral. An outline of the steps: as §1
Assay [6] has as its system Rattus norvegicus. In words: Maximum percent decrease in heart rate of spontaneously hypertensive rats, 28 hours after peroral administration of 50 mg/kg of compound. As to conditions: route oral. The gist of the method: as §1
Assay [7] has as its system Rattus norvegicus. In words: Effect on heart rate of spontaneously hypertensive rats, 24 hr after peroral administration of 10 mg/kg of compound. As to conditions: route oral. An outline of the steps: as §1
Assay [8] deals with Rattus norvegicus. In words: Maximum percent decrease in heart rate of spontaneously hypertensive rats, 4 hours after peroral administration of 50 mg/kg of compound. As to conditions: route oral. The gist of the method: as §1
Assay [9] concerns Rattus norvegicus. Nature of the assay: Effect on heart rate of spontaneously hypertensive rats, 24 hr after peroral administration at 50 mg/kg. As to conditions: route oral. The gist of the method: as §1
The subject of assay [10] is Rattus norvegicus. Nature of the assay: Maximum percent decrease in heart rate of spontaneously hypertensive rats, 5 hours after peroral administration of 50 mg/kg of compound. As to conditions: route oral. The gist of the method: (§2)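 Conscious male SHR (Kyoto-Wistar origin, 22-24 weeks, 250-350 g; mean BP >150 mmHg, pulse pressure >25 mmHg) with indwelling catheters, ~0.8 mL heparinized saline/day. Dosed by gavage as a 4% gum acacia suspension, 2 mL/kg, free-base doses, 3-4 rats per group. Heart rate was derived from the pulsatile pressure signal, sampled 3 min every 30 min, and 30-min means were compared with pretreatment values.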

In assay [11] the test system is Rattus norvegicus. Nature of the assay: Maximum effect on heart rate of spontaneously hypertensive rats, 18 hours after peroral administration of 10 mg/kg of compound. As to conditions: route oral. An outline of the steps: as §1
Assay [12] relates to Rattus norvegicus. In words: Maximum effect on heart rate of spontaneously hypertensive rats, 3-5 hr after peroral administration of 10 mg/kg of compound. As to conditions: route oral. The gist of the method: as §1
Assay [13] concerns Rattus norvegicus. Nature of the assay: Maximum percent decrease in heart rate of spontaneously hypertensive rats, 3 hours after peroral administration of 50 mg/kg of compound. As to conditions: route oral. An outline of the steps:
as §1

Assay [14] has as its system Rattus norvegicus. Nature of the assay: Effect on heart rate of spontaneously hypertensive rats, 2 hr after peroral administration of 3 mg/kg of compound. Particulars: route oral. The gist of the method: as §1
The subject of assay [15] is Rattus norvegicus. In words: Effect on heart rate of spontaneously hypertensive rats, 10 hr after peroral administration of 3 mg/kg of compound. As to conditions: route oral. An outline of the steps: as §1
The subject of assay [16] is Rattus norvegicus. In words: Effect on heart rate of spontaneously hypertensive rats, 24 hr after peroral administration of 3 mg/kg of compound. As to conditions: route oral. An outline of the steps:
as §1

The species named for assay [17] is Rattus norvegicus. In words: Dose required to lower blood pressure by 30mmHg, 5-h post treatment. The gist of the method: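 Conscious male SHR (22-24 weeks, 250-350 g) with indwelling catheters for continuous blood pressure and heart rate monitoring; only rats with mean pressure >150 mmHg and pulse pressure >25 mmHg were used. Oral gavage of a suspension in 4% gum acacia (2 mL/kg), doses as free base, groups of 3-4. Mean pressure was sampled 3 min per 30 min and compared with pretreatment; the value is the dose lowering pressure by 30 mmHg at 5 h.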

The test system of assay [18] is Rattus norvegicus. In words: Maximum percent decrease in heart rate of spontaneously hypertensive rats, 10 hours after peroral administration of 50 mg/kg of compound. Particulars: route oral. An outline of the steps:
as §1

Assay [19] has as its system Rattus norvegicus. Nature of the assay: Blood pressure rating in spontaneously hypertensive rats, 2 hr after peroral administration of 50 mg/kg of compound. Particulars: route oral. The gist of the method: (§3)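 Conscious male SHR (Kyoto-Wistar origin, 22-24 weeks, 250-350 g) with indwelling catheters, given about 160 units heparin/day in saline. Only rats with mean blood pressure >150 mmHg and pulse pressure >25 mmHg were used, in groups of 3-4. Dosing was oral gavage at 2 mL/kg in 4% gum acacia suspension, as free base. Pressure was sampled 3 min of every 30 min, and 30-min means were compared with pretreatment values.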

The subject of assay [20] is Rattus norvegicus. Nature of the assay: Blood pressure rating in spontaneously hypertensive rats, 10 hr after peroral administration of 50 mg/kg of compound. Particulars: route oral. An outline of the steps: as §3
The subject of assay [21] is Rattus norvegicus. In words: Blood pressure rating in spontaneously hypertensive rats, 24 hr after peroral administration of 50 mg/kg of compound. As to conditions: route oral. An outline of the steps: as §3
For assay [22], the system named is Rattus norvegicus. In words: Max effect on heart rate of spontaneously hypertensive rats, 3-5 hr after peroral administration of 10 mg/kg of compound; significant decrease observed on 2nd and 3rd days. Particulars: route oral. The gist of the method:
as §1

Assay [23] has as its system Rattus norvegicus. In words: Maximum percent decrease in heart rate of spontaneously hypertensive rats, 24 hours after peroral administration of 50 mg/kg of compound. Particulars: route oral. The gist of the method:
as §1

Assay [24] relates to Rattus norvegicus. In words: (§4) Max effect on heart rate of spontaneously hypertensive rats, 3-5 hr after peroral administration of 3 mg/kg of compound. As to conditions: route oral. An outline of the steps:
as §1

In assay [25] the test system is Rattus norvegicus. Nature of the assay: Max effect on heart rate of spontaneously hypertensive rats, 3-5 hr after peroral administration of 10 mg/kg of compound. As to conditions: route oral. An outline of the steps:
as §1

Assay [26] deals with Rattus norvegicus. The assay is described as §4. Particulars: route oral. An outline of the steps: as §1
The source holds these as a separate data set.

The subject of assay [27] is Rattus norvegicus. In words: Max effect on heart rate of spontaneously hypertensive rats, 3-5 hr after peroral administration of 3 mg/kg of compound; significant decrease observed on 2nd and 3rd days. Particulars: route oral. The gist of the method:
as §1

Assay [28] deals with Rattus norvegicus. Nature of the assay: Effect on heart rate of spontaneously hypertensive rats, 18 hr after peroral administration of 10 mg/kg of compound. Particulars: route oral. An outline of the steps:
as §1

For assay [29], the system named is Rattus norvegicus. Nature of the assay: Maximum percent decrease in heart rate of spontaneously hypertensive rats, 6 hours after peroral administration of 50 mg/kg of compound. As to conditions: route oral. An outline of the steps:
as §2

Assay [30] concerns Rattus norvegicus. Nature of the assay: Maximum percent decrease in heart rate of spontaneously hypertensive rats, 10 hr after peroral administration of 50 mg/kg of compound. Particulars: route oral. An outline of the steps:
as §1

The subject of assay [31] is Rattus norvegicus. Nature of the assay: Maximum percent decrease in heart rate of spontaneously hypertensive rats, 8 hr after peroral administration of 50 mg/kg of compound. As to conditions: route oral. An outline of the steps:
as §2

Assay [32] relates to Rattus norvegicus. In words: Effect on heart rate of spontaneously hypertensive rats, 24 hours after peroral administration of 50 mg/kg of compound. As to conditions: route oral. An outline of the steps:
as §1

The test system of assay [33] is Rattus norvegicus. In words: Effect on heart rate of spontaneously hypertensive rats,24hours after peroral administration of 10 mg/kg of compound. Particulars: route oral. The gist of the method: as §1
Assay [34] has as its system Rattus norvegicus. In words: Maximum percent decrease in heart rate of spontaneously hypertensive rats, 4 hr after peroral administration of 50 mg/kg of compound. As to conditions: route oral. The gist of the method: as §1

Regarding `Nc1nc2ncncc2cc1-c1c(Cl)cccc1Br`, the Activity rating in the assay with Rattus norvegicus [1] is 1; in the assay on Rattus norvegicus [2] it was 2; with Rattus norvegicus [3] it was 1; with Rattus norvegicus [4], 1; with Rattus norvegicus [5] it was 1; in the assay on Rattus norvegicus [7], 1. This molecule showed a Decrease with Rattus norvegicus [6] of 28%.
As for `Cc1ncc2cc(-c3ccccc3C)c(N)nc2n1`, the Activity rating with Rattus norvegicus [2], with Rattus norvegicus [4] and with Rattus norvegicus [9] was 1 throughout. Further, the Decrease with Rattus norvegicus [8] was determined as 22%.
The molecule `Cc1ncc2cc(-c3c(Cl)cccc3Br)c(N)nc2n1` gave a Decrease in the assay on Rattus norvegicus [10] of 26%. Moreover, the Activity rating in the assay with Rattus norvegicus [2] amounted to 2; in the assay with Rattus norvegicus [11], 0; in the assay with Rattus norvegicus [12] it was 1; with Rattus norvegicus [4], 2; with Rattus norvegicus [9], 2.
Consider `Cc1cccc(C)c1-c1cc2cncnc2nc1N`, for which the Activity rating in the assay on Rattus norvegicus [2] is on record as 0; in the assay with Rattus norvegicus [4] it was 1. This molecule displayed a Decrease with Rattus norvegicus [13] of 12%.
Broadly, the LD50 is the dose at which mortality reaches 50%. A high value points to lower toxicity. For the molecule `Cc1ncc2cc(-c3c(Cl)cccc3Cl)c(N)nc2n1`, the Activity rating came to 1 with Rattus norvegicus [14]; 1 in the assay on Rattus norvegicus [1]; 3 in the assay on Rattus norvegicus [2]; 1 in the assay on Rattus norvegicus [3]; 1 in the assay on Rattus norvegicus [15]; 1 with Rattus norvegicus [4]. For the same molecule, the Activity rating in the assay on Rattus norvegicus [9] is reported as 3; with Rattus norvegicus [16], 1; in the assay on Rattus norvegicus [7] it was 1. In addition, the ED30 in the assay listed under Rattus norvegicus [17] came out at 17 mg/kg. The molecule also displayed an LD50 in the assay filed under Rattus norvegicus [17] of over 7000 mg/kg. Moreover, the Decrease in the assay with Rattus norvegicus [18] is listed as 32%.
Turning to `COCc1ncc2cc(-c3c(Cl)cccc3Cl)c(N)nc2n1`, the Activity rating with Rattus norvegicus [19], in the assay on Rattus norvegicus [20] and in the assay with Rattus norvegicus [21] was 1 in each case. For the same molecule, the Decrease with Rattus norvegicus [13] is recorded as 14%.
`Nc1nc2ncncc2cc1-c1c(Cl)cccc1Cl`: the Activity rating stood at 0 with Rattus norvegicus [22]; 0 in the assay on Rattus norvegicus [24]; 0 in the assay with Rattus norvegicus [2]; 0 with Rattus norvegicus [25]; 0 in the assay on Rattus norvegicus [4]; 2 in the assay with Rattus norvegicus [9]. Further, the Activity rating with Rattus norvegicus [26] and in the assay on Rattus norvegicus [27] was 0 in each case. The same molecule gave a Decrease in the assay on Rattus norvegicus [23] of 22%.
On to `Cc1ncc2cc(-c3c(Br)cccc3Br)c(N)nc2n1`, for which the Activity rating in the assay on Rattus norvegicus [1] was found to be 2; in the assay with Rattus norvegicus [2] it was 2; with Rattus norvegicus [3], 1; in the assay on Rattus norvegicus [28], 1; in the assay with Rattus norvegicus [4], 2; in the assay on Rattus norvegicus [9], 2. Besides, the Decrease with Rattus norvegicus [29] is on record as 28%.
For the molecule `Nc1nc2nc(CO)ncc2cc1-c1c(Cl)cccc1Cl`, the Activity rating with Rattus norvegicus [2] is 1; in the assay with Rattus norvegicus [4], 0; with Rattus norvegicus [9] it was 1. In addition, the Decrease in the assay with Rattus norvegicus [30] amounted to 17%.
As to `Cc1ncc2cc(-c3ccccc3Cl)c(N)nc2n1`, the Activity rating in the assay with Rattus norvegicus [2] was found to be 1; with Rattus norvegicus [4], 0; in the assay with Rattus norvegicus [9], 1. The same molecule registered a Decrease with Rattus norvegicus [31] of 16%.
Consider `Nc1nc2ncncc2cc1-c1ccccc1Cl`, for which the Activity rating in the assay on Rattus norvegicus [2], in the assay with Rattus norvegicus [32] and in the assay on Rattus norvegicus [4] was 0 each time.
As to `Nc1ncc2cc(-c3c(Cl)cccc3Cl)c(N)nc2n1`, in the assay on Rattus norvegicus [23], the Decrease is 18%. In addition, the Activity rating with Rattus norvegicus [1] came out at 0; with Rattus norvegicus [2] it was 1; in the assay with Rattus norvegicus [3], 0; in the assay on Rattus norvegicus [4] it was 0; in the assay on Rattus norvegicus [9], 2; in the assay on Rattus norvegicus [33] it was 1.
In the case of `Cc1ncc2cc(-c3ccccc3Br)c(N)nc2n1`, the Activity rating amounted to 1 with Rattus norvegicus [2], 0 in the assay on Rattus norvegicus [25], 1 in the assay with Rattus norvegicus [4] and 0 with Rattus norvegicus [9]. The molecule also came in with a Decrease in the assay with Rattus norvegicus [34] of 19%.
